Experimental data collected from several papers.
Each line is one published result; the experiments were not run side by side.
Target: Mitogen-activated protein kinase 3 (MAPK3, Homo sapiens, UniProt P27361)

O=C(N[C@H]1CCCCC/C=C\C2C[C@@]2(C(=O)O)NC(=O)[C@@H]2C[C@@H](Oc3ccncc3)CN2C1=O)OC1CCCC1 (stereo partly shown) gave a remaining binding of 69% (binding, competition with immobilised ligand; 1 µM).
For Cn1c(=O)n(-c2ccc(C(C)(C)C#N)cc2)c2c3cc(-c4cnc5ccccc5c4)ccc3ncc21, the remaining activity was 106% (enzyme activity, inhibitor; 10 µM).
Cn1c2c(c3ccc(Cl)c(Cl)c31)C(C#N)C1(CCNCC1)NC2=O (racemic) gave a ΔTm of 0.5 °C (thermal stability, DSF; 10 µM).
The remaining binding of Cc1cc(C)c(-n2ccn3nc(-c4cccnc4)cc23)cc1NC(=O)c1cc(C#N)cc(S(F)(F)(F)(F)F)c1 is reported as 95.2% (cell-free assay, competition with immobilised ligand; 0.1 µM).
For CCN1CCN(Cc2ccc(NC(=O)c3ccc(C)c(/C=C/c4cnc5[nH]ccc5c4OC)c3)cc2C(F)(F)F)CC1, the inhibition was -26.3% (target engagement in cells, inhibitor, chemoproteomics; A-375; 5 µM).
The remaining activity of COc1cc(Nc2cnc(C#N)c(O[C@H](C)CN(C)C)n2)ncc1-c1cnn(C)c1 is reported as 71% (enzyme activity, inhibitor, radiometric; 10 µM).
The inhibition of CC/C(=N\NC(=O)NCc1cccc(O)c1)c1ccc(O)c(C)c1O is reported as -2.7% (enzyme activity, inhibitor; 0.1 µM).
Cn1c2c(c3ccccc31)C(C#N)C(C)(C)NC2=O (stereo not shown) gave a ΔTm of -0.4 °C (thermal stability, DSF; 10 µM).
Cc1cc(-n2nc(Cc3cc(F)cc(C(F)(F)F)c3)nc2C)ccc1C(N)=O has a remaining binding of 100% (cell-free assay, competition with immobilised ligand; 1 µM).
With Cn1c2c(Cl)c(Cl)ccc2c2cc(N)[nH]c(=O)c21 the ΔTm was -0.4 °C (thermal stability, DSF; 10 µM).
COc1ccc2c(c1)O[C@H](c1ccc(OC)c(OC)c1)C[C@@H]2NC(=O)C1(c2ccc3c(c2)OC(F)(F)O3)CC1 has a remaining binding of 100% (cell-free assay, competition with immobilised ligand; 1 µM).
CC(C)(C)C(=O)c1sc(NC2CCCCC2)nc1N has a remaining activity of 73% (enzyme activity, inhibitor; 10 µM).
N#CC1c2c([nH]c3c(Cl)c(Cl)ccc23)C(=O)NC12CCCCC2 (racemic) gave a ΔTm of 0.1 °C (thermal stability, DSF; 10 µM).
For Oc1cccc(-c2nc(N3CCOCC3)c3oc4ncccc4c3n2)c1, the remaining activity was 112% (enzyme activity, inhibitor; 10 µM).
O=C(Nc1cccnn1)N1CCC(=Cc2cccc(Oc3ccc(C(F)(F)F)cn3)c2)CC1 gave a remaining binding of 100% (cell-free assay, competition with immobilised ligand; 1 µM).
N#CC(c1ccnc(NCCc2cccnc2)n1)c1nc2ccccc2s1 (stereo not shown) gave a remaining activity of 99.4% (enzyme activity, inhibitor; 0.5 µM).
For Cc1sc(C(=O)NC2COC2)cc1-n1cc(NC(=O)Nc2c(F)cccc2Cl)cn1, the remaining activity was 107% (enzyme activity, inhibitor; 10 µM).
With N#CC1(c2ccccn2)CCN(Cc2cc(C(=O)N3CCCC3)c(=O)n3ccccc23)CC1 the remaining binding was 91% (cell-free assay, competition with immobilised ligand; 1 µM).
N#CCCc1ccc2c(c1)-c1[nH]c3ccc([N+](=O)[O-])cc3c1CC(=O)N2 has a remaining signal of 95.1% (cell-free assay; 0.5 µM).
CCC1(CC)NC(=O)c2c(c3ccc(Cl)c(Cl)c3n2C)C1C#N (stereo not shown) has a ΔTm of 0 °C (thermal stability, DSF; 10 µM).
For FC(F)(F)Oc1cccc(-c2cnc3ccc(-c4ccncc4)nn23)c1, the activity vs control was 82% (enzyme activity, inhibitor, radiometric; 5 µM).
The remaining activity of CC(C)(O)[C@H]1CC[C@H](Nc2ccc3ncc(-c4cccc(C(F)(F)F)c4)n3n2)CC1 is reported as 94% (enzyme activity, inhibitor; 1 µM).
The remaining signal of COc1ccc(COc2ccc(Cc3cnc(N)nc3N)cc2OC)cc1 is reported as 99.1% (cell-free assay; 0.5 µM).
With CC(C)(C)c1nc2c(s1)c1nc(N)ncc1c1ccc(NS(=O)(=O)c3c(F)cccc3F)c(F)c12 the remaining activity was 84% (enzyme activity, inhibitor, radiometric; 1 µM).
The ΔTm of CCN1CCC2(CC1)NC(=O)c1c(c3ccc(Cl)c(Cl)c3n1C)C2C#N (racemic) is reported as 0 °C (thermal stability, DSF; 10 µM).
CCN1CCN(Cc2ccc(NC(=O)c3ccc(C)c(Oc4ccnc5[nH]ccc45)c3)cc2C(F)(F)F)CC1 has an inhibition of -24.5% (target engagement in cells, inhibitor, chemoproteomics; A-375; 50 nM).
For CCC(=O)N[C@@H]1CC[C@H](C(=O)N(C)c2ccc(-c3nc4ccccc4o3)cc2)C1, the remaining binding was 100% (cell-free assay, competition with immobilised ligand; 1 µM).
With c1nc2c(Nc3ccc4c(c3)OCCO4)nc(Nc3ccc4c(c3)OCCO4)nc2[nH]1 the activity vs control was 94% (enzyme activity, inhibitor; 10 µM).
O=C(Nc1cnn(-c2csc(C(=O)NC3COC3)c2)c1)Nc1c(F)cccc1Cl has a remaining activity of 92.4% (enzyme activity, inhibitor; 5 µM).
Cn1nc(C(=O)NCc2ccc(C(=O)O)cc2)cc1-c1ccc2[nH]ccc2c1 gave a remaining binding of 94% (cell-free assay, competition with immobilised ligand; 0.1 µM).
With Cc1ccc(NC(=O)c2ccc(CN3CCN(C)CC3)cc2)cc1Nc1nc(-c2cccnc2)cs1 the remaining signal was 103% (cell-free assay; 0.5 µM).
Cn1c2c(c3ccc(Cl)c(Cl)c31)C(C#N)C(C)(C)NC2=O (stereo not shown) gave a ΔTm of 0.1 °C (thermal stability, DSF; 10 µM).
The inhibition of COc1cc2ncnc(Nc3ccc(Oc4ccccc4)c(C)c3C)c2cc1OC is reported as 0% (enzyme activity, inhibitor; 1 µM).
For COc1cc(Nc2c(C#N)cnc3cc(OCCCN4CCN(C)CC4)c(OC)cc23)c(Cl)cc1Cl, the remaining signal was 98.9% (cell-free assay; 0.5 µM).
